# ChEMBL document CHEMBL4808239, “Challenges of short substrate analogues as SARS-CoV-2 main protease inhibitors” (Bioorg Med Chem Lett, 2021)
# Active and inactive are the calls of the source. No cut-off for these calls is given here. Starred links: 1 amine or outer side, 2 acyl side, 3 side chain; linkers in the order of their positions; H or OH if unused. Non-standard residues stand in square brackets, D forms with d. Residues, ends and D or L forms follow the SMILES beside them. X1 = N#Cc1cc(C[C@H](N[*:1])C(=O)[*:2])ccn1; Tle = CC(C)(C)[C@H](N)C(=O)O; Thz = O=C(O)[C@@H]1CSCN1; Abu = CC[C@H](N)C(=O)O
# Target: Replicase polyprotein 1ab (Severe acute respiratory syndrome coronavirus 2, UniProt P0DTD1)
# Experiment: Inhibition of SARS CoV-2 main protease using DABCYL-KTSAVLQ1SGFRKM-E(EDANS)-NH2 as substrate by FRET based assay
row,SMILES,IC50 [µM]
1,CC(C)C[C@@H]1NC(=O)[C@H](C(C)C)NC(=O)[C@H](C)NC(=O)[C@H](C)NC(=O)[C@@H]2CSC(=N2)c2cc(ccn2)C[C@@H](C(N)=O)NC(=O)[C@H](C)NC(=O)[C@H](CC(N)=O)NC1=O,> 100
2,CC(C)C[C@@H]1NC(=O)[C@H](CCCNC(=N)N)NC(=O)[C@H](C)NC(=O)[C@@H]2CSC(=N2)c2cc(ccn2)C[C@@H](C(N)=O)NC(=O)[C@H](CCC(=O)O)NC1=O,> 100
3,CC(C)C[C@H](NC(=O)[C@@H](NC(=O)[C@H](C)NC(=O)[C@H](C)NC(=O)[C@@H]1CSCN1)C(C)C)C(=O)N[C@@H](CCC(N)=O)C(=O)N[C@@H](C)C(=O)N[C@@H](Cc1ccnc(C#N)c1)C(N)=O (H-[Thz]AAVLQA[X1]-NH2),> 100
4,CC(C)C[C@@H]1NC(=O)[C@H](C(C)C)NC(=O)[C@@H]2CSC(=N2)c2cc(ccn2)C[C@@H](C(N)=O)NC(=O)[C@H](CO)NC(=O)[C@H](CCC(N)=O)NC1=O,> 100
5,CC[C@H](NC(C)=O)C(=O)N[C@H](C(=O)N[C@@H](CC(C)C)C(=O)N[C@@H](CCC(N)=O)C(N)=O)C(C)(C)C (Ac-[Abu][Tle]LQ-NH2),> 100
6,CC(C)C[C@@H]1NC(=O)[C@H](C(C)C)NC(=O)[C@H](C(C)C)NC(=O)[C@@H]2CSC(=N2)c2cc(ccn2)C[C@@H](C(N)=O)NC(=O)[C@H](CCC(=O)O)NC1=O,> 100

# Target: Replicase polyprotein 1ab (Severe acute respiratory syndrome coronavirus 2) (UniProt P0DTD1)
# Experiment: Binding affinity to SARS CoV-2 15N/2H-labeled main protease assessed as chemical pertubations at 100 uM by 15HSQC-NMR spectrum analysis
# In short: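 Wild-type main protease, ¹⁵N/²H-labelled, expressed with His6 tag, Ni-NTA purified and tag-cleaved. [¹⁵N,¹H]-HSQC spectra recorded at 25 °C (600/800 MHz) with and without compound and overlaid to look for chemical shift changes.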
row,SMILES,Activity
1,CC(C)C[C@@H]1NC(=O)[C@H](C(C)C)NC(=O)[C@H](C(C)C)NC(=O)[C@@H]2CSC(=N2)c2cc(ccn2)C[C@@H](C(N)=O)NC(=O)[C@H](CCC(N)=O)NC1=O,inactive
2,CC(C)C[C@@H]1NC(=O)[C@H](C(C)C)NC(=O)[C@H](C)NC(=O)[C@H](C)NC(=O)[C@@H]2CSC(=N2)c2cc(ccn2)C[C@@H](C(N)=O)NC(=O)[C@H](C)NC(=O)[C@H](CCC(N)=O)NC1=O,inactive
